Laboratory results taken from ChEMBL document CHEMBL3124899, “Design, synthesis, and characterization of α-ketoheterocycles that additionally target the cytosolic port Cys269 of fatty acid amide hydrolase” (J Med Chem, 2014).
Active and inactive are the calls of the source. No cut-off for these calls is given here.

Assays:
[1] = Chemical stability in assay buffer assessed as compound hydrolysis after 6 hrs; type: physicochemical
[2] = target: T1, Fatty-acid amide hydrolase 1 (Rattus norvegicus) (UniProt P97612); experiment: Competitive reversible inhibition of recombinant rat FAAH expressed in Escherichia coli using [14C]-oleamide as substrate at 3 to 5 nM preincubated for 3 hrs by Lineweaver-Burk plot analysis
T1 sequence (whole entry): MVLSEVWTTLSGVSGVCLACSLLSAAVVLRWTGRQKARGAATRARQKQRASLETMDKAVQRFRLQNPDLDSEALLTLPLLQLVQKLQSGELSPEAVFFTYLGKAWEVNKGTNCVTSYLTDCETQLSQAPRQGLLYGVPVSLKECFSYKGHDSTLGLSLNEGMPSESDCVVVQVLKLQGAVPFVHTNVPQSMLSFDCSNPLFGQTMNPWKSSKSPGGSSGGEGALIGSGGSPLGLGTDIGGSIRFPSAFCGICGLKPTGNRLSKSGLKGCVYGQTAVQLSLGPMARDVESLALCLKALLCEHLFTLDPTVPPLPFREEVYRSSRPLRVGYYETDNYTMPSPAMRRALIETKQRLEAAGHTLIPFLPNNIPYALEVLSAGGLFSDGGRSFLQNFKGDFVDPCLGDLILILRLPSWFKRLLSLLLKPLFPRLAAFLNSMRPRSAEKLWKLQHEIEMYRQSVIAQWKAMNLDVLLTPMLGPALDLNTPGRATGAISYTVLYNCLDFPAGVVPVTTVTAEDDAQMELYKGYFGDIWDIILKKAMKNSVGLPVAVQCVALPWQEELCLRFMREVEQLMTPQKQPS

[3] = target: T1, Fatty-acid amide hydrolase 1 (Rattus norvegicus); experiment: Irreversible inhibition of recombinant rat FAAH expressed in Escherichia coli assessed as remaining activity at IC80 preincubated for 3 hrs followed by 370 fold dilution measured after 18 hrs
[4] = target: T2, Fatty-acid amide hydrolase 1 (Rattus norvegicus, UniProt P97612); experiment: Time-dependent inhibition of recombinant rat FAAH expressed in Escherichia coli assessed as breakdown of [14C]-oleamide preincubated for 6 hrs by Dixon plot analysis
T2 sequence (P97612 whole entry): T1 sequence (whole entry)
Summary of the method: (§1)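 The reaction used 20 μM 14C-oleamide in pH 9.0 Tris/EDTA/Triton X-100/Hepes buffer at 20–23 °C, at three inhibitor concentrations. HCl-quenched time points were analysed by EtOAc extraction and TLC for oleic acid formation. Ki came from a Dixon plot.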

[5] = target: T1, Fatty-acid amide hydrolase 1 (Rattus norvegicus); experiment: Noncompetitive inhibition of recombinant rat FAAH expressed in Escherichia coli assessed as breakdown of [14C]-oleamide at 3 to 5 nM preincubated for 3 hrs by Lineweaver-Burk plot analysis
[6] = organism: Mus musculus; experiment: Selectivity ratio of IC50 for mouse brain membrane MAGL to IC50 for mouse FAAH
[7] = organism: Mus musculus; experiment: Selectivity ratio of IC50 for mouse brain membrane ABHD6 to IC50 for mouse FAAH
[8] = organism: Mus musculus; experiment: Selectivity ratio of IC50 for mouse brain membrane KIAA1363 to IC50 for mouse FAAH
[9] = target: T1, Fatty-acid amide hydrolase 1 (Rattus norvegicus); experiment: Mixed-type inhibition of recombinant rat FAAH expressed in Escherichia coli assessed as breakdown of [14C]-oleamide preincubated for 3 hrs by Lineweaver-Burk plot analysis
[10] = system: Mus musculus; experiment: In vivo inhibition of FAAH in C57Bl/6J mouse assessed as increase in AEA level in brain at 30 mg/kg, ip after 3 hrs relative to vehicle-treated control; type: functional; conditions: route intraperitoneal
Summary of the method: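 Male C57Bl/6J mice (<6 months, 20–28 g), n = 3, received 30 mg/kg i.p. in 18:1:1 saline/ethanol/emulphor at 10 μL/g. Brains were taken 3 h later and homogenized in CHCl3/MeOH/Tris with d4-PEA, d4-AEA and pentadecanoic acid standards. The organic extract was quantified by LC–ESI-MS/MS in positive mode and compared with vehicle-treated mice.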

[11] = target: T2, Fatty-acid amide hydrolase 1; experiment: Time-dependent inhibition of recombinant rat FAAH expressed in Escherichia coli assessed as breakdown of [14C]-oleamide preincubated for 1 hr by Dixon plot analysis; summary of the method: as §1
[12] = target: T1, Fatty-acid amide hydrolase 1 (Rattus norvegicus); experiment: Noncompetitive inhibition of recombinant rat FAAH expressed in Escherichia coli assessed as breakdown of [14C]-oleamide at 1 to 5 nM preincubated for 3 hrs by Lineweaver-Burk plot analysis
[13] = system: Mus musculus; experiment: In vivo inhibition of FAAH in C57Bl/6J mouse assessed as increase in AEA level in brain at 30 mg/kg, ip measured after > 6 hrs; type: functional, organism-based; set-up: dose 30 mg/kg
[14] = system: Mus musculus; experiment: In vivo inhibition of FAAH in C57Bl/6J mouse assessed as increase in PEA level in brain at 30 mg/kg, ip measured after > 6 hrs; type: functional, organism-based; set-up: dose 30 mg/kg
[15] = system: Mus musculus; experiment: In vivo inhibition of FAAH in C57Bl/6J mouse assessed as increase in OEA level in brain at 30 mg/kg, ip measured within 1.5 to 3 hrs; type: functional, organism-based; set-up: dose 30 mg/kg
[16] = system: Mus musculus; experiment: In vivo inhibition of FAAH in C57Bl/6J mouse assessed as increase in OEA level in brain at 30 mg/kg, ip measured after > 6 hrs; type: functional, organism-based; set-up: dose 30 mg/kg
[17] = target: T1, Fatty-acid amide hydrolase 1 (Rattus norvegicus); experiment: Noncompetitive inhibition of recombinant rat FAAH expressed in Escherichia coli assessed as breakdown of [14C]-oleamide at 0.5 to 5 nM preincubated for 3 hrs by Lineweaver-Burk plot analysis
[18] = system: Mus musculus; experiment: In vivo inhibition of FAAH in C57Bl/6J mouse assessed as increase in PEA level in brain at 30 mg/kg, ip measured within 1.5 to 3 hrs; type: functional, organism-based; set-up: dose 30 mg/kg
[19] = system: Mus musculus; experiment: In vivo inhibition of FAAH in C57Bl/6J mouse assessed as increase in AEA level in brain at 30 mg/kg, ip measured within 1.5 to 3 hrs; type: functional, organism-based; set-up: dose 30 mg/kg
[20] = target: T2, Fatty-acid amide hydrolase 1; experiment: Time-dependent inhibition of recombinant rat FAAH expressed in Escherichia coli assessed as breakdown of [14C]-oleamide preincubated for 3 hrs by Dixon plot analysis; summary of the method: as §1
[21] = target: T1, Fatty-acid amide hydrolase 1 (Rattus norvegicus); conditions: 5 to 10 nM
[22] = system: Mus musculus; experiment: In vivo inhibition of FAAH in C57Bl/6J mouse assessed as increase in OEA level in brain at 30 mg/kg, ip measured within 2 to 3 hrs; type: functional, organism-based; set-up: dose 30 mg/kg
[23] = system: Mus musculus; experiment: In vivo inhibition of FAAH in C57Bl/6J mouse assessed as increase in AEA level in brain at 30 mg/kg, ip measured within 2 to 3 hrs; type: functional, organism-based; set-up: dose 30 mg/kg
[24] = target: T1, Fatty-acid amide hydrolase 1 (Rattus norvegicus); conditions: 1 to 10 nM
[25] = system: Mus musculus; experiment: In vivo inhibition of FAAH in C57Bl/6J mouse assessed as increase in PEA level in brain at 30 mg/kg, ip measured within 2 to 3 hrs; type: functional, organism-based; set-up: dose 30 mg/kg
[26] = target: T1, Fatty-acid amide hydrolase 1 (Rattus norvegicus); experiment: Noncompetitive inhibition of recombinant rat FAAH expressed in Escherichia coli assessed as breakdown of [14C]-oleamide at 1 to 3 nM preincubated for 3 hrs by Lineweaver-Burk plot analysis
[27] = Chemical stability in enzymatic assay buffer assessed as transient enzyme adduct formation; type: ADME
[28] = target: T2, Fatty-acid amide hydrolase 1; experiment: Inhibition of recombinant rat FAAH expressed in Escherichia coli assessed as breakdown of [14C]-oleamide by Dixon plot analysis
Summary of the method: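 Purified rat FAAH expressed in E. coli, with no inhibitor preincubation. The enzyme was at 1 nM, or 800, 500 or 200 pM for tight binders. It was mixed with 20 μM 14C-oleamide in pH 9.0 Tris/EDTA/glycerol/Triton X-100/Hepes buffer at room temperature, with three inhibitor concentrations. Aliquots were quenched in 0.1 N HCl at three time points, extracted with EtOAc and separated by TLC. Ki came from a Dixon plot.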

[29] = target: T1, Fatty-acid amide hydrolase 1 (Rattus norvegicus); experiment: Competitive reversible inhibition of recombinant rat FAAH expressed in Escherichia coli using [14C]-oleamide as substrate at 1 to 5 nM preincubated for 3 hrs by Lineweaver-Burk plot analysis

SMILES: CSC(=O)CCCCc1cnc(C(=O)CCCCCCc2ccccc2)o1
- Stability [1]: Stable
- inhibition [2]: Active

SMILES: COC(=N)Cc1ccc(-c2cnc(C(=O)CCCCCCc3ccccc3)o2)nc1
- remaining activity after dilution [3]: Active
- Ki [4]: 0.6 nM
- inhibition [5]: Active
- Ratio IC50 [6]: > 200
- Ratio IC50 [7]: > 10000
- Ratio IC50 [8]: > 10000

SMILES: CCOC(=O)/C=C/c1ccc(-c2cnc(C(=O)CCCCCCc3ccccc3)o2)nc1
- remaining activity after dilution [3]: Active
- inhibition [9]: Dose-dependent effect

SMILES: CCOS(=O)(=O)/C=C/c1ccc(-c2cnc(C(=O)CCCCCCc3ccccc3)o2)nc1
- remaining activity after dilution [3]: Active
- fold change (FC) [10]: 3.2
- Ki [11]: 0.3 nM
- Ratio IC50 [6]: > 200
- Ratio IC50 [7]: > 10000
- Ratio IC50 [8]: > 10000
- inhibition [12]: Active

SMILES: O=C(CCCCCCc1ccccc1)c1ncc(-c2ccc(CBr)cn2)o1
- remaining activity after dilution [3]: Active
- fold change (FC) [10]: 3.2
- inhibition [13]: Active
- inhibition [14]: Active
- Ki [4]: 0.2 nM
- inhibition [15]: Active
- Ratio IC50 [6]: > 200
- inhibition [16]: Active
- inhibition [17]: Active
- Ratio IC50 [7]: > 10000
- inhibition [18]: Active
- inhibition [19]: Active
- Ki [20]: 0.2 nM
- Ratio IC50 [8]: > 10000

SMILES: CSC(=O)Cc1ccc(-c2cnc(C(=O)CCCCCCc3ccccc3)o2)nc1
- inhibition [21]: Active

SMILES: N#CCc1ccc(-c2cnc(C(=O)CCCCCCc3ccccc3)o2)nc1
- remaining activity after dilution [3]: Active
- fold change (FC) [10]: 3.2
- inhibition [13]: Active
- inhibition [14]: Active
- Ki [4]: 0.5 nM
- inhibition [15]: Active
- Ratio IC50 [6]: > 200
- inhibition [16]: Active
- Ratio IC50 [7]: > 10000
- inhibition [18]: Active
- inhibition [19]: Active
- Ratio IC50 [8]: > 10000
- inhibition [12]: Active

SMILES: N#C/C=C/c1ccc(-c2cnc(C(=O)CCCCCCc3ccccc3)o2)nc1
- remaining activity after dilution [3]: Active
- Ki [4]: 2.7 nM
- inhibition [9]: Dose-dependent effect

SMILES: CS(=O)(=O)/C=C/c1ccc(-c2cnc(C(=O)CCCCCCc3ccccc3)o2)nc1
- remaining activity after dilution [3]: Active
- fold change (FC) [10]: 2.8
- inhibition [5]: Active
- Ratio IC50 [6]: > 200
- Ratio IC50 [7]: > 10000
- Ki [20]: 0.3 nM
- Ratio IC50 [8]: > 10000

SMILES: O=C(CCCCCCc1ccccc1)c1ncc(-c2ccccn2)o1
- inhibition [22]: Active
- inhibition [23]: Active
- inhibition [24]: Active
- inhibition [25]: Active

SMILES: C[S+]([O-])/C=C/c1ccc(-c2cnc(C(=O)CCCCCCc3ccccc3)o2)nc1 (configuration not stated)
- remaining activity after dilution [3]: Active
- fold change (FC) [10]: 2.6
- inhibition [26]: Active
- Ratio IC50 [6]: > 200
- Ratio IC50 [7]: > 10000
- Ratio IC50 [8]: > 10000

SMILES: CSCCCCCc1cnc(C(=O)CCCCCCc2ccccc2)o1
- Ki [20]: 6.4 nM

SMILES: O=C(CCCCCCc1ccccc1)c1ncc(-c2ccc(CCl)cn2)o1
- Ki [4]: 24.6 nM

SMILES: N#CCCCCCc1cnc(C(=O)CCCCCCc2ccccc2)o1
- Ki [4]: 4 nM

SMILES: CSC(=O)c1ccc(-c2cnc(C(=O)CCCCCCc3ccccc3)o2)nc1
- Stability [1]: Stable
- Stability [27]: Stable
- inhibition [2]: Active
- Ki [20]: 2 nM
- Ki [28]: 2 nM

SMILES: O=C(CCCCCCc1ccccc1)c1ncc(CCCCCBr)o1
- Ki [11]: 6.1 nM
- Ki [4]: 6 nM
- Ki [28]: 6.1 nM

SMILES: COC(=O)c1ccc(-c2cnc(C(=O)CCCCCCc3ccccc3)o2)nc1
- inhibition [29]: Active
